Screening data deposited in PubChem BioAssay by several laboratories.
This is a sample that favours compounds with a hit; in the whole collection about 2.2% have one here.
Jurkat NFkB inh = inhibitors of induced NF-kB luciferase reporter, primary screen, TCR NF-kB activation inhibitor project, cell-based, luminescence, uHTS; actives 0.53% (n = 330,000); Jurkat, PMA/ionomycin-induced NF-kB luciferase reporter; AID 435003, 2010; inhibition, % at 4 µM; in the data active = inhibition above about 50%
NR2E3 ag-1 = NR2E3 agonists in two-hybrid cells, primary screen, cell-based, luminescence, CHO-S, Gal4-NCOR/VP16-NR2E3 | luciferase | inhibition of corepressor binding, % at 3.98 µM | actives 0.35% (n = 360,000) | AID 602229, 2012;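 active = inhibition above the mean of all tested compounds plus 3 SD, cut at about 70% in these data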;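 also: 0% = DMSO with NR2E3 transfected cells and 100% = cells lacking NR2E3 construct; higher means lower luciferase signal from less NR2E3 corepressor binding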
Target sequence (Q9Y5X4 whole entry, looked up, the tested form may be a part): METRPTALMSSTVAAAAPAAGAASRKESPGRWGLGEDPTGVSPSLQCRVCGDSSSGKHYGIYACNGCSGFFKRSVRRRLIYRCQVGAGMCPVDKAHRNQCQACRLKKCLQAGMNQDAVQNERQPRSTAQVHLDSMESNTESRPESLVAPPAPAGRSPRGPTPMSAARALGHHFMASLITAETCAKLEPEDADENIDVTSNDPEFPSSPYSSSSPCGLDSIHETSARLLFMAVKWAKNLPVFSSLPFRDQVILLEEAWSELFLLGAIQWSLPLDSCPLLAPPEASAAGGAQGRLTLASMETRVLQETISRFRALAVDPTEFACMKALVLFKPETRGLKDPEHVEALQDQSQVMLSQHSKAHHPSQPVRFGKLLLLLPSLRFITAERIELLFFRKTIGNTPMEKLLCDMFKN
FGF22 binding = binders of human FGF22 protein, primary screen, FGF22 synaptogenesis inhibitor project, biophysical, thermal shift, single point; actives 1.5% (n = 340,000); AID 651658, 2012; recombinant FGF22 thermal shift, SYPRO orange fluorescence; percent of sucrose octasulfate shift, DMSO zero; activity (Tm shift, normalised), % at 9.99 µM;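 active = mean Tm shift, scaled 0 neutral to 100 positive control, at about 1.3% or above, every replicate too, limit read from the data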
Target sequence (Q9HCT0 whole entry, looked up): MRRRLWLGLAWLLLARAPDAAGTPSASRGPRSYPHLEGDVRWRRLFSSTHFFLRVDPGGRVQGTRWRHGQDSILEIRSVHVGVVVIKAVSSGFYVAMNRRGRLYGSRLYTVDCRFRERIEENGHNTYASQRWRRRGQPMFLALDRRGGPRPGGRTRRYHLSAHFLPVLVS
697 NFkB inh = inhibitors of PMA/ionomycin-induced NF-kB reporter, 697 cells, primary screen, B-cell NF-kB inhibitor project, cell-based, luminescence, uHTS | 697 B-cell NF-kB luciferase reporter, 16 h | inhibition, % at 4 µM | actives 0.33% (n = 330,000); in the data active = inhibition above about 35%
miR122 inh = miR-122 Renilla sensor signal increase in Huh7, primary screen, miR-122 inhibitor project, cell-based, single point, plate reader | Huh7 miR-122 Renilla luciferase sensor, 48 h; neutral wells = 0, positive control = 100 | activation (reporter increase), % at 12.5 µM | actives 0.3% (n = 340,000);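 active = mean replicate activation score at least 90 and every replicate individually at or above 90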;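 also: higher luciferase means less miR-122 activity so hits act as miR-122 inhibitors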
NR2E3 ag-2 = inhibitors of NR2E3-RetCOR corepressor binding, primary screen, NR2E3 agonist project, biochemical, TR-FRET, GST-NR2E3, biotin-RetCOR; 1536-well; inhibition of corepressor binding, % at 4.78 µM; actives 0.12% (n = 320,000); AID 2300, 2010;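 active = percent inhibition above the cutoff of mean plus 3 SD of all tested compounds, set per screening campaign, cut at about 20% in these data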;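 also: 0% = DMSO wells and 100% = biotin wells as full block of FRET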
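Material: NR2E3–RetCOR corepressor complex / Amount: 1.35 nM GST-NR2E3 / Medium: Tris pH 7.5 / Compound: single nominal compound dose of 4.8 µM / Incubation: 5 h at 4 °C / Technique: TR-FRET, Eu(K)-anti-GST donor, streptavidin-D2 acceptor, ex 340, em 617/671 nm / Read-out basis: percent loss of FRET ratio relative to control wells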
* hit, by the source's call; · = no result given; [ ] = remark or other dose.

SMILES	Jurkat NFkB inh	NR2E3 ag-1	FGF22 binding	697 NFkB inh	miR122 inh	NR2E3 ag-2
C[C@@H]1CN([C@@H](C)CO)C(=O)c2cc(NS(=O)(=O)c3ccc(F)cc3)ccc2O[C@@H]1CN(C)Cc1ccc(-c2ccccc2)cc1	·	·	-1	·	-49[16.7 µM]	·
Cc1c(C)n2c(SCC(=O)Nc3ccc4c(c3)OCCO4)nnc2[nH]c1=O	-19	-1	44*	-31	·	2
O=[N+]([O-])c1cccc(COc2cccc(CN3CCCCC3)c2)c1	·	-19	43*	·	2	·
Cc1ccc(S(=O)(=O)N[C@H]2C=C[C@@H](CC(=O)NCc3ccccc3F)O[C@H]2CO)cc1	·	·	0	·	-12[16.7 µM]	·
COCCN(C(=O)Cc1cccs1)C(C(=O)NCc1ccc(OC)cc1)c1ccc(C)cc1 (configuration not stated)	-16	-20	·	-2	19	2
C/C(N)=C(/C#N)C(=O)COC(=O)CNS(=O)(=O)c1ccc2ccccc2c1	3	-6	0	8	·	2
COc1ccc(N(CC(=O)Nc2ccc(F)cc2)S(=O)(=O)c2ccccc2[N+](=O)[O-])c(OC)c1	-5	-34	43*	-10	·	2
COc1ccc(-c2cnc3c(c2)C(=O)N([C@@H](C)CO)C[C@H](C)[C@H](CN(C)C(=O)C2CCOCC2)O3)cc1	·	·	0	·	5[16.7 µM]	·
Clc1ccc(C2Nc3cccc4cccc(c34)N2)cc1	-10	-13	0	-5	10	0
COc1ccc(NC(=O)CSc2ccc(-c3ccccn3)nn2)cc1OC	2	-4	43*	6	-8	-2
C[C@@H]1CN([C@@H](C)CO)S(=O)(=O)c2ccc(C#CCN(C)C)cc2O[C@@H]1CN(C)C(=O)CN(C)C	·	·	0	·	-3[16.7 µM]	·
CC1=Nc2ccccc2/C1=C/c1c(N)n2c(S(=O)(=O)CC(C)C)nsc2nc1=O	·	2	44*	·	·	·
Cc1ccc(NC(=O)C(OC(=O)c2ccc(O)cc2)c2ccccc2)cc1Cl (configuration not stated)	9	9	78*	8	2	0
COc1cccc(-c2cn(CC[C@H]3CC[C@H](NC(C)=O)[C@H](CO)O3)nn2)c1	·	·	0	·	·	·
Cc1cccc(C)c1NC(=S)Nc1ccc(Cl)c(Cl)c1	9	-15	43*	16	-3	1
Cc1ccccc1NC(=O)/C=C1\SC(=O)NC1=O	-43	5	44*	13	·	2
C[C@H](CO)N1C[C@H](C)[C@H](CN(C)S(=O)(=O)c2ccc(Cl)cc2)Oc2c(NC(=O)c3cnccn3)cccc2C1=O	·	·	·	·	11[16.7 µM]	·
O=C(C#Cc1ccccc1)Nc1ccc(F)cc1	-4	-30	0	-23	-6	5
O=C(c1ccc(OC2CCN(Cc3ccccn3)CC2)cc1)N1CCCCO1	-1	14	43*	13	-7	4
C/C(=N/NC(=O)c1sc(NS(=O)(=O)c2ccc(C)cc2)nc1C)c1sc(N)nc1C	2	8	43*	-20	·	6
Cc1ccc(C)c(S(=O)(=O)N=Nc2c(O)[nH]c3ccccc23)c1	2	-17	43*	5	·	3
CC(Sc1ccsc1[N+](=O)[O-])C(=O)NCc1ccccc1 (configuration not stated)	11	·	43*	-1	·	2
C[C@H](O)C#Cc1cnc2c(c1)C(=O)N([C@@H](C)CO)C[C@H](C)[C@@H](CN(C)C(=O)c1ccccc1F)O2	·	·	0	·	10[16.7 µM]	·
CC(C)CC#Cc1cnc2c(c1)C(=O)N([C@H](C)CO)C[C@@H](C)[C@@H](CN(C)C(=O)c1cccnc1)O2	·	·	0	·	-6[16.7 µM]	·
Cc1ccccc1NC1=C/C(=N\S(=O)(=O)c2ccc(C(=O)O)cc2)c2ccccc2C1=O	-5	25	-1	-2	-1	19
SMILES	Jurkat NFkB inh	NR2E3 ag-1	FGF22 binding	697 NFkB inh	miR122 inh	NR2E3 ag-2
COc1ccc2c3c(n(C)c2c1)[C@@H](CO)N(C(C)=O)CC31CN(Cc2cccnc2)C1	·	·	0	·	·	·
COc1ccc(-c2cc(-c3ccc(C)cc3)n[nH]2)c(O)c1	-84	-162	0	-184	4	0
COc1ccc(-c2cc(=O)[nH]c(=S)[nH]2)cc1	5	-57	0	2	1	4
Cc1cc(N2CCCC2=O)cc(C)c1S(=O)(=O)NCCOc1ccc(C(C)(C)C)cc1	6	95*	·	-43	12	3
COc1ccc(NC(=O)N(C)C[C@@H]2OCCCC[C@H](C)Oc3ccc(NS(=O)(=O)c4ccc(Cl)cc4)cc3C(=O)N([C@@H](C)CO)C[C@@H]2C)cc1	·	·	0	·	0[16.7 µM]	·
CCCCN(C)Cc1c(C)[nH]c2ccccc2c1=O	-9	-15	43*	-3	-2	2
CCOc1cc(C=O)ccc1OCc1cc(=O)n2cc(C)ccc2n1	19	-10	0	31	16	-2
CCC(=O)N1CCc2cc(Br)cc(S(=O)(=O)N3CCC(C(=O)NC(C)(C)C)CC3)c21	18	0	0	20	5	-4
CS(=O)(=O)N(CC(=O)Nc1cccc([N+](=O)[O-])c1)c1ccccc1	-11	-33	0	-12	·	1
Cc1cc(C)n2nc(SCC(=O)N3CCC(C(=O)O)CC3)nc2n1	-9	-7	44*	-2	·	·
COc1ccc(C)cc1S(=O)(=O)Nc1cccc(SC)c1	0	8	·	-7	166*	1
COc1ccc2cc(C#N)c(Nc3cccc(F)c3)nc2c1	-17	-20	44*	18	4	0
Cc1ccc(S(=O)(=O)Nc2ccc3c(c2)C(=O)N([C@H](C)CO)C[C@@H](C)[C@@H](CN(C)Cc2ccc4c(c2)OCO4)OCCCC[C@@H](C)O3)cc1	·	·	0	·	-7[16.7 µM]	·
O=C(NCCc1c[nH]c2ccccc12)c1ccc(Br)o1	7	-47	2.3*	-7	·	·
CCN(CC)P(=O)(Nc1ccccc1Br)c1ccc(N(C)C)cc1NC(=O)c1ccco1 (configuration not stated)	6	-5	44*	2	5	-1
Cc1ccc2c(c1)C1CN(C)CCC1N2S(=O)(=O)c1cccc(C(F)(F)F)c1 (configuration not stated)	-16	1	0	0	·	1
CCCNC(=O)C[C@H]1CC[C@@H]2[C@@H](COc3ccc(NC(=O)CC)cc3C(=O)N2C)O1	·	·	0	·	-2[16.7 µM]	·
CC(C)NC(=O)N(C)C[C@H]1Oc2cc(-c3cccnc3)ccc2S(=O)(=O)N([C@@H](C)CO)C[C@H]1C	·	·	·	·	-6[16.7 µM]	·
COc1ccc(S(=O)(=O)N2CCCOC2CNC(=O)C(=O)NCc2ccco2)cc1C (configuration not stated)	7	22	44*	10	1	4
COCC(=O)Nc1ccc2c(c1)[C@@H]1C[C@H](CC(=O)N3CCc4ccccc4C3)O[C@H](CO)[C@@H]1O2	·	·	0	·	6[16.7 µM]	·
